Test results from publication PMC7111758 (Tetrahedron, 2019).

Columns and labels:
[1] = system: herpes simplex virus type 2 (HSV-2) strain G; assay: Antiviral assay, virus-induced cytopathic effect in HEL cells, HSV-2 G; assay type: cell-based; conditions: Human alphaherpesvirus 2, HEL, read-out: Antiviral activity - EC50 HSV-2 G (TK+)
HEL cells = assay: Cytotoxicity, microscopically detectable alteration of cell morphology; assay type: cell-based, human; conditions: for Cytotoxicity MCC (minimum cytotoxic concentration): microscopically detectable alteration of cell morphology
[2] = Cytostatic activity, inhibition of HEL cell growth; assay type: cell-based; conditions: human, HEL cells
How it was run: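 HEL cells seeded at 5 × 10^3 cells/well, allowed to proliferate 24 h, then given medium with different concentrations of test compound. After three days at 37 °C, cell number counted with a Coulter counter. CC50 is the concentration reducing proliferation by 50% relative to untreated control cell counts.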

[3] = system: human cytomegalovirus (HCMV) strain AD-169; assay: Antiviral assay, virus-induced cytopathic effect in HEL cells, HCMV AD-169; assay type: cell-based; conditions: HCMV replication; compared with reference drug ganciclovir
[4] = system: varicella-zoster virus (VZV) strain Oka (TK+); assay: microbe, parasite or virus in culture; assay type: cell-based; conditions: Human alphaherpesvirus 3, HEL, read-out: Antiviral activity - EC50 VZV Oka (TK+)
adenovirus-2 = assay: Antiviral assay, virus-induced cytopathic effect, adenovirus-2; assay type: cell-based; conditions: for EC50: Human mastadenovirus C, read-out: Antiviral activity - EC50 Adeno-2
[5] = system: human cytomegalovirus (HCMV) strain Davis; assay: Antiviral assay, virus-induced cytopathic effect in HEL cells, HCMV Davis; assay type: cell-based; conditions: Human betaherpesvirus 5, HEL, read-out: Antiviral activity - EC50 HCMV Davis
vaccinia virus (VACV) = assay: microbe, parasite or virus in culture; assay type: cell-based; conditions: for EC50: Orthopoxvirus vaccinia, HEL, read-out: Antiviral activity - EC50 VACV

Row | Compound | EC50 [1] | Cytotoxicity MCC (minimum cytotoxic concentration) (HEL cells) | cytotoxicity for HEL cells (HEL cells; no cytotoxicity up to the highest concentration tested) | CC50 at 3 days [2] | EC50 against HCMV relative to ganciclovir [3] | EC50 [4] | EC50 (adenovirus-2) | activity against adenoviruses (adenovirus-2; in words) | EC50 [5] | activity against vaccinia virus (poxvirus) (vaccinia virus (VACV)) | EC50 (vaccinia virus (VACV))
1 | CC(C)OP(=O)(CO[C@H](CF)Cn1cnc(N)nc1=O)OC(C)C [8a, Diisopropyl (S)-{[(1-(4-amino-2-oxo-1,3,5-triazin-1(2H)-yl)-3-fluoropropan-2-yl)oxy]methyl}phosphonate] | 17.5 ± 10.6 µM | >100 µM | > 100 µM | > 100 µM | about three times higher | 11.7 ± 4 µM | > 100 µM | inactive | 7.9 ± 5.5 µM | inactive | > 100 µM
2 | CCOC(=O)C(C)NP(=O)(COC(CF)CN1CN2C=C(c3ccccc3)NC2=NC1=O)NC(C)C(=O)OCC (centres unmarked) [19a, Diethyl 2,2'-(((((1-fluoro-3-(2-oxo-7-phenyl-2,8-dihydroimidazo[1,2-a][1,3,5]triazin-3(4H)-yl)propan-2-yl)oxy)methyl)phosphoryl)bis(azanediyl))-dipropionate] | > 100 µM | >100 µM |  |  |  | > 100 µM | > 100 µM |  | > 100 µM |  | > 100 µM
3 | CCOC(=O)C(C)NP(=O)(COC(CF)CN1CN2C=C(c3ccc([N+](=O)[O-])cc3)NC2=NC1=O)NC(C)C(=O)OCC (centres unmarked) [19b, Diethyl 2,2'-(((((1-fluoro-3-(7-(4-nitrophenyl)-2-oxo-2,8-dihydroimidazo[1,2-a][1,3,5]triazin-3(4H)-yl)propan-2-yl)oxy)methyl)phosphoryl)bis(azanediyl))-dipropionate] | > 100 µM | >100 µM |  |  |  | > 100 µM | > 100 µM |  | > 100 µM |  | > 100 µM
4 | CCOC(=O)C(C)NP(=O)(COC(CF)CN1CN2C=C(c3ccc(OC)cc3)NC2=NC1=O)NC(C)C(=O)OCC (centres unmarked) [19c, Diethyl 2,2'-(((((1-fluoro-3-(7-(4-methoxyphenyl)-2-oxo-2,8-dihydroimidazo[1,2-a][1,3,5]triazin-3(4H)-yl)propan-2-yl)oxy)methyl)phosphoryl)bis(azanediyl))-dipropionate] | > 100 µM | >100 µM |  |  |  | > 100 µM | > 100 µM |  | > 100 µM |  | > 100 µM
5 | Nc1nc2c(ncn2COCCO)c(=O)[nH]1 [ACV, acyclovir, reference compound] | 0.21 ± 0.12 µM | >440 µM |  | > 440 µM |  |  |  |  |  |  | > 250 µM
6 | O=c1[nH]c(=O)n([C@H]2C[C@H](O)[C@@H](CO)O2)cc1/C=C/Br [BVDU, brivudine, reference compound] | 123 ± 26 µM | >300 µM |  | > 300 µM |  | 0.023 ± 0.021 µM |  |  |  |  | 11.3 ± 6.4 µM
7 | Nc1ccn(C[C@@H](CO)OCP(=O)(O)O)c(=O)n1 [CDV, cidofovir, reference compound] | 1.3 ± 0.4 µM | >300 µM |  | > 300 µM |  |  | 8.3 ± 2.1 µM |  | 0.73 ± 0.31 µM |  | 26 ± 12 µM
8 | Nc1nc(O)c2ncn(COC(CO)CO)c2n1 [GCV, ganciclovir, reference compound] | 0.03 µM | >350 µM |  | > 350 µM |  |  |  |  | 3 ± 2.7 µM |  | > 100 µM
9 | Nc1ncn(C[C@@H](CF)OCP(=O)(O)O)c(=O)n1 [compound 9, (S)-{[1-(4-Amino-2-oxo-1,3,5-triazin-1(2H)-yl)-3-fluoropropan-2-yl]oxymethyl}phosphonic acid] | > 100 µM | >100 µM |  |  |  | > 100 µM | > 100 µM |  | > 100 µM |  | > 100 µM
10 | NC1=NC(=O)N(C[C@@H](CF)OCP(=O)(O)O)CN1 [compound 13, (S)-1-[3-Fluoro-2-(phosphonomethoxy)propyl]-5,6-dihydro-5-azacytosine] | > 100 µM | >100 µM |  |  |  | > 100 µM | > 100 µM |  | > 100 µM |  | > 100 µM
11 | Nc1ncn(CC(O)C(F)(F)F)c(=O)n1 (centres unmarked) [compound 22, 4-Amino-1-(3,3,3-trifluoro-2-hydroxypropyl)-1,3,5-triazin-2(1H)-one] | 230 ± 29 µM | >446 µM |  | > 446 µM |  | 40.6 ± 11.7 µM | 268 ± 178 µM |  | 200 ± 17.8 µM |  | > 446 µM
12 | CC(=O)O.NC1=NC(=O)N(CC(O)C(F)(F)F)CN1 (centres unmarked) [compound 23, 6-Amino-4-oxo-3-(3,3,3-trifluoro-2-hydroxypropyl)-1,2,3,4-tetrahydro-1,3,5-triazin-1-ium acetate] | > 100 µM | >100 µM |  |  |  | > 100 µM | > 100 µM |  | > 100 µM |  | > 100 µM
13 | Nc1ncn(CC(OCP(=O)(O)O)C(F)(F)F)c(=O)n1 (centres unmarked) [compound 25, {[(3-(4-Amino-2-oxo-1,3,5-triazin-1(2H)-yl)-1,1,1-trifluoropropan-2-yl)oxy]methyl}phosphonic acid] | > 100 µM | >100 µM |  |  |  | > 100 µM | > 100 µM |  | > 100 µM |  | > 100 µM
